“And” between values parts separate entries of the source, which are not always exact repeats. Equal entries are not always repeated.
These compounds were tested on Fibroblast (assay: Multiplex assay against human fibroblast). Conditions: 12 h, 1 µM, compound concentration 1 uM.
Format: toxicity, cell-based
Outline: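 Four dyes were applied at seeding to live cells: Hoechst33342, BioTracker Green Microtubule Cytoskeleton Dye, MitoTracker Red and Annexin V Alexa Fluor 680. Imaging after compound addition used a CQ1 microscope at 37°C and 5% CO2. CellPathfinder machine-learning gating then sorted cells into Hoechst high-intensity objects or normal cells, normal cells into healthy, pyknosed or fragmented nuclei, and pyknosed cells into mitotic or apoptotic, with tubulin, mitochondrial-mass and membrane-permeability phenotypes given as per cents of healthy-nucleus cells.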

SMILES	Population Fragmented Nuclei (%)	Population Healthy Nuclei (%)	Population Hoechst High Intensity Objects (%)	Population Membrane Permeable-Phenotype (%)	Population Mitochondria Different-Phenotype (%)	Population Mitotic Cells (%)	Population Normal (%)	Population Pyknosed Nuclei (%)	Population Tubulin-Different-Phenotype (%)	Total Cell Count
Cc1cc(C(C#N)c2ccc(Cl)cc2)c(Cl)cc1NC(=O)c1cc(I)cc(I)c1O (stereo not given) [CLOSANTEL]	11% and 4.88%	69% and 80%	0%	3.62% and 2.44%	10.14% and 4.88%	97.5% and 87.1%	100%	20% and 15.12%	11.59%	200 and 205
Nc1nc(-c2ccco2)c2cnn(Cc3ccccc3F)c2n1	–	78% and 50%	0% and 6%	1% and 2%	2% and 5%	50% and 54%	99% and 93%	11% and 17%	26% and 42%	189 and 144
CC1(COc2ccc3c(c2)ncn3-c2ccc3cccc(N4CCC(N)CC4)c3n2)COC1 [CRENOLANIB]	27% and 33%	60% and 47%	2% and 4%	0% and 7%	4% and 9%	38% and 81%	97% and 95%	12% and 18%	48% and 67%	–
Cc1c(-c2cc(-c3ccccc3Cl)no2)cnn1C1CCNCC1.Cl	12.32% and 5.31%	58.77% and 79.2%	0%	4.03% and 3.91%	17.74% and 8.94%	93.44% and 68.57%	100%	28.91% and 15.49%	32.26% and 22.91%	211 and 226

Same assay, conditions: 12 h, 1 µM, compound concentration 1 uM

SMILES	Population Apoptotic (%)
Nc1nc(-c2ccco2)c2cnn(Cc3ccccc3F)c2n1	50% and 45%

Same assay, conditions: 12 h, 10 µM, compound concentration 10 uM

SMILES	Population Fragmented Nuclei (%)	Population Healthy Nuclei (%)	Population Hoechst High Intensity Objects (%)	Population Membrane Permeable-Phenotype (%)	Population Mitochondria Different-Phenotype (%)	Population Mitotic Cells (%)	Population Normal (%)	Population Pyknosed Nuclei (%)	Population Tubulin-Different-Phenotype (%)	Total Cell Count
Cc1cc(C(C#N)c2ccc(Cl)cc2)c(Cl)cc1NC(=O)c1cc(I)cc(I)c1O (stereo not given) [CLOSANTEL]	14.05% and 6.49%	60.33% and 78.38%	0%	3.42% and 2.76%	8.22% and 6.21%	95.16% and 78.57%	100%	25.62% and 15.14%	12.33% and 14.48%	242 and 185
Nc1nc(-c2ccco2)c2cnn(Cc3ccccc3F)c2n1	16% and 39%	61% and 44%	8% and 10%	0% and 5%	7% and 13%	45% and 52%	91% and 89%	21% and 16%	38% and 51%	123 and 147
CC1(COc2ccc3c(c2)ncn3-c2ccc3cccc(N4CCC(N)CC4)c3n2)COC1 [CRENOLANIB]	21% and 29%	48% and 40%	4% and 13%	2% and 6%	6% and 9%	66% and 65%	95% and 86%	30%	43% and 48%	–
Cc1c(-c2cc(-c3ccccc3Cl)no2)cnn1C1CCNCC1.Cl	8.72% and 4.05%	41.74% and 54.95%	0%	10.99% and 13.93%	46.15% and 28.69%	81.48% and 60.44%	100%	49.54% and 40.99%	73.63% and 83.61%	218 and 222

Same assay, conditions: 12 h, 10 µM, compound concentration 10 uM

SMILES	Population Apoptotic (%)
Nc1nc(-c2ccco2)c2cnn(Cc3ccccc3F)c2n1	54% and 47%
CC1(COc2ccc3c(c2)ncn3-c2ccc3cccc(N4CCC(N)CC4)c3n2)COC1 [CRENOLANIB]	33% and 34%
Cc1c(-c2cc(-c3ccccc3Cl)no2)cnn1C1CCNCC1.Cl	18.52% and 39.56%

Same assay, conditions: 24 h, 1 µM, compound concentration 1 uM

SMILES	Population Apoptotic (%)	Population Fragmented Nuclei (%)	Population Healthy Nuclei (%)	Population Hoechst High Intensity Objects (%)	Population Membrane Permeable-Phenotype (%)	Population Mitochondria Different-Phenotype (%)	Population Mitotic Cells (%)	Population Normal (%)	Population Pyknosed Nuclei (%)	Population Tubulin-Different-Phenotype (%)
Cc1cc(C(C#N)c2ccc(Cl)cc2)c(Cl)cc1NC(=O)c1cc(I)cc(I)c1O (stereo not given) [CLOSANTEL]	11.76% and 28.57%	7.66% and 4.52%	77.03% and 88.44%	0%	1.17% and 0.57%	7.6% and 4.55%	88.24% and 71.43%	100%	15.32% and 7.04%	12.28% and 13.07%
Nc1nc(-c2ccco2)c2cnn(Cc3ccccc3F)c2n1	50% and 56%	–	82% and 53%	0% and 6%	0% and 4%	2% and 5%	50% and 43%	100% and 93%	7% and 17%	24% and 37%
CC1(COc2ccc3c(c2)ncn3-c2ccc3cccc(N4CCC(N)CC4)c3n2)COC1 [CRENOLANIB]	92% and 50%	29% and 41%	60% and 48%	0% and 1%	0% and 4%	9%	–	99% and 98%	9% and 10%	61% and 63%
Cc1c(-c2cc(-c3ccccc3Cl)no2)cnn1C1CCNCC1.Cl	8% and 20.83%	12.4% and 7.5%	67.6% and 82.5%	0%	4.73% and 1.01%	7.69% and 3.54%	92% and 79.17%	100%	20% and 10%	33.73% and 29.8%

Same assay, conditions: 24 h, 1 µM, compound concentration 1 uM

SMILES	Total Cell Count
Cc1cc(C(C#N)c2ccc(Cl)cc2)c(Cl)cc1NC(=O)c1cc(I)cc(I)c1O (stereo not given) [CLOSANTEL]	222 and 199
Nc1nc(-c2ccco2)c2cnn(Cc3ccccc3F)c2n1	180 and 139
Cc1c(-c2cc(-c3ccccc3Cl)no2)cnn1C1CCNCC1.Cl	250 and 240

Same assay, conditions: 24 h, 10 µM, compound concentration 10 uM

SMILES	Population Apoptotic (%)	Population Fragmented Nuclei (%)	Population Healthy Nuclei (%)	Population Hoechst High Intensity Objects (%)	Population Membrane Permeable-Phenotype (%)	Population Mitochondria Different-Phenotype (%)	Population Mitotic Cells (%)	Population Normal (%)	Population Pyknosed Nuclei (%)	Population Tubulin-Different-Phenotype (%)
Cc1cc(C(C#N)c2ccc(Cl)cc2)c(Cl)cc1NC(=O)c1cc(I)cc(I)c1O (stereo not given) [CLOSANTEL]	10.53% and 22.73%	9.54% and 3.72%	74.69% and 84.57%	0%	2.22% and 2.52%	3.89% and 5.03%	89.47% and 77.27%	100%	15.77% and 11.7%	12.78% and 13.84%
Nc1nc(-c2ccco2)c2cnn(Cc3ccccc3F)c2n1	70% and 43%	19% and 43%	66% and 44%	6% and 8%	–	8% and 5%	29% and 56%	93% and 91%	14% and 11%	39% and 46%
CC1(COc2ccc3c(c2)ncn3-c2ccc3cccc(N4CCC(N)CC4)c3n2)COC1 [CRENOLANIB]	36% and 34%	23% and 25%	51% and 46%	16% and 17%	0% and 6%	8% and 6%	63% and 65%	83% and 82%	24% and 28%	23% and 38%
Cc1c(-c2cc(-c3ccccc3Cl)no2)cnn1C1CCNCC1.Cl	36.97% and 65.81%	10.44% and 3.51%	24.18% and 28.07%	0%	25% and 20.83%	63.64% and 60.42%	63.03% and 34.19%	100%	65.38% and 68.42%	72.73% and 68.75%

Same assay, conditions: 24 h, 10 µM, compound concentration 10 uM

SMILES	Total Cell Count
Cc1cc(C(C#N)c2ccc(Cl)cc2)c(Cl)cc1NC(=O)c1cc(I)cc(I)c1O (stereo not given) [CLOSANTEL]	241 and 188
Nc1nc(-c2ccco2)c2cnn(Cc3ccccc3F)c2n1	127 and 147
Cc1c(-c2cc(-c3ccccc3Cl)no2)cnn1C1CCNCC1.Cl	182 and 171

Same assay, conditions: 48 h, 1 µM, compound concentration 1 uM

SMILES	Population Apoptotic (%)	Population Fragmented Nuclei (%)	Population Healthy Nuclei (%)	Population Hoechst High Intensity Objects (%)	Population Membrane Permeable-Phenotype (%)	Population Mitotic Cells (%)	Population Normal (%)	Population Pyknosed Nuclei (%)	Population Tubulin-Different-Phenotype (%)	Total Cell Count
Cc1cc(C(C#N)c2ccc(Cl)cc2)c(Cl)cc1NC(=O)c1cc(I)cc(I)c1O (stereo not given) [CLOSANTEL]	35.29% and 17.65%	10.13% and 6.91%	82.38% and 85.25%	0%	1.07% and 1.62%	64.71% and 82.35%	100%	7.49% and 7.83%	8.02% and 14.05%	227 and 217
Nc1nc(-c2ccco2)c2cnn(Cc3ccccc3F)c2n1	45% and 57%	16% and 41%	77% and 48%	3% and 6%	2% and 4%	54% and 42%	96% and 93%	6% and 10%	26% and 37%	182 and 147
CC1(COc2ccc3c(c2)ncn3-c2ccc3cccc(N4CCC(N)CC4)c3n2)COC1 [CRENOLANIB]	–	32% and 44%	60% and 44%	1% and 0%	0% and 5%	–	98% and 99%	7% and 12%	55% and 74%	–
Cc1c(-c2cc(-c3ccccc3Cl)no2)cnn1C1CCNCC1.Cl	25% and 11.11%	10.69% and 10.92%	83.79% and 85.92%	0%	4.12% and 11.48%	75% and 88.89%	100%	5.52% and 3.17%	31.28% and 31.15%	290 and 284

Same assay, conditions: 48 h, 1 µM, compound concentration 1 uM

SMILES	Population Mitochondria Different-Phenotype (%)
Nc1nc(-c2ccco2)c2cnn(Cc3ccccc3F)c2n1	1% and 9%
CC1(COc2ccc3c(c2)ncn3-c2ccc3cccc(N4CCC(N)CC4)c3n2)COC1 [CRENOLANIB]	8% and 7%
Cc1c(-c2cc(-c3ccccc3Cl)no2)cnn1C1CCNCC1.Cl	9.05% and 0.82%

Same assay, conditions: 48 h, 10 µM, compound concentration 10 uM

SMILES	Population Apoptotic (%)	Population Fragmented Nuclei (%)	Population Healthy Nuclei (%)	Population Hoechst High Intensity Objects (%)	Population Membrane Permeable-Phenotype (%)	Population Mitochondria Different-Phenotype (%)	Population Mitotic Cells (%)	Population Normal (%)	Population Pyknosed Nuclei (%)	Population Tubulin-Different-Phenotype (%)
Cc1cc(C(C#N)c2ccc(Cl)cc2)c(Cl)cc1NC(=O)c1cc(I)cc(I)c1O (stereo not given) [CLOSANTEL]	33.33% and 66.67%	6.69% and 4.66%	88.85% and 92.23%	0%	0.84% and 3.93%	12.13% and 3.93%	66.67% and 33.33%	100%	4.46% and 3.11%	5.02% and 12.36%
Nc1nc(-c2ccco2)c2cnn(Cc3ccccc3F)c2n1	80% and 50%	25% and 50%	65% and 38%	9% and 5%	0% and 16%	10%	20% and 50%	90% and 94%	9% and 10%	27% and 51%
CC1(COc2ccc3c(c2)ncn3-c2ccc3cccc(N4CCC(N)CC4)c3n2)COC1 [CRENOLANIB]	42% and 37%	16% and 23%	62% and 42%	24% and 21%	1%	6%	57% and 62%	75% and 78%	21% and 33%	23% and 27%
Cc1c(-c2cc(-c3ccccc3Cl)no2)cnn1C1CCNCC1.Cl	53.41% and 92.06%	14.67% and 6.71%	37.5% and 51.01%	0%	–	43.48% and 21.05%	–	100%	47.83% and 42.28%	15.94% and 32.89%

Same assay, conditions: 48 h, 10 µM, compound concentration 10 uM

SMILES	Total Cell Count
Cc1cc(C(C#N)c2ccc(Cl)cc2)c(Cl)cc1NC(=O)c1cc(I)cc(I)c1O (stereo not given) [CLOSANTEL]	269 and 193
Nc1nc(-c2ccco2)c2cnn(Cc3ccccc3F)c2n1	115 and 155
Cc1c(-c2cc(-c3ccccc3Cl)no2)cnn1C1CCNCC1.Cl	184 and 149

— ChEMBL document CHEMBL5724801, “EUbOPEN Chemogenomics Library - Multiplex” (2024)
